The experiment has as its system CCRF-CEM. As to the kind of experiment: Cytotoxicity against human CEM cells after 72 hrs by MTT assay. In kind it is cell-based. The essentials: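 Cells seeded at 2500-30 000 per well depending on growth characteristics, preincubated 24 h at 37 °C, 5% CO2. Compounds dissolved in 10% DMSO, added as four-fold dilutions, quadruplicate. 72 h exposure at 37 °C, 5% CO2, 100% humidity. MTT added for 1-4 h, formazan dissolved in 10% aqueous SDS (pH 5.5) overnight at 37 °C, OD 540 nm. Survival relative to control wells; TCS50 taken from dose-response curves.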

By IC50 is commonly meant the concentration needed to halve the response being measured. For `C=C(C)[C@@H]1CC[C@]2(C(=O)OC)CC[C@]3(C)[C@H](CC[C@@H]4[C@@]5(C)CCC(=O)C(C)(C)[C@@H]5CC[C@]43C)[C@@H]12` [METHYL BETULONATE], inhibition was half-maximal at 250 µM (IC50).

In turn, `CC(C)C1=C2CC[C@]3(C)[C@H](CC[C@H]4C5[C@H]6O[C@@]5(CCC6(C)C)CC[C@]43C)[C@@]2(C)c2nccnc21` (some centres undefined) registered a half-maximal inhibitory concentration (IC50) of 250 µM.

`CC(C)[C@@H]1CC[C@]2(CO)CC[C@]3(C)[C@H](CC[C@@H]4[C@@]5(C)Cc6nc7ccccc7nc6C(C)(C)[C@@H]5CC[C@]43C)[C@@H]12` had an IC50 of 35 µM.

Compound `CC(C)C1=C2CC[C@]3(C)[C@H](CC[C@@H]4[C@H]5[C@H]6O[C@@]5(CCC6(C)C)CC[C@]43C)[C@@]2(C)C(=O)C1=O` had an IC50 of 250 µM. This IC50 lies about 7.1-fold higher than the previous one. In the case of `C=C(C)[C@@H]1CC[C@]2(CO)CC[C@]3(C)[C@H](CC[C@@H]4[C@@]5(C)Cc6nc7ccccc7nc6C(C)(C)[C@@H]5CC[C@]43C)[C@@H]12` it was 178 µM; in that of `C=C(C)[C@@H]1CC[C@]2(CO)CC[C@]3(C)[C@H](CC[C@@H]4[C@@]5(C)CC[C@H](O)C(C)(C)[C@@H]5CC[C@]43C)[C@@H]12` [BETULIN], 250 µM. In the case of `CC(C)[C@@H]1CC[C@]2(CO)CC[C@]3(C)[C@H](CC[C@@H]4[C@@]5(C)Cc6nccnc6C(C)(C)[C@@H]5CC[C@]43C)[C@@H]12`, half-maximal inhibition (IC50) required 74 µM. In the case of `CC1(C)CC[C@]23CC[C@]4(C)[C@H](CC[C@@H]5[C@@]6(C)CCC(=O)C(C)(C)[C@@H]6CC[C@]54C)[C@H]2[C@H]1O3` [ALLOBETULONE] it was 250 µM. Under `C=C(C)[C@@H]1CC[C@]2(C(=O)OC)CC[C@]3(C)[C@H](CC[C@@H]4[C@@]5(C)Cc6nccnc6C(C)(C)[C@@H]5CC[C@]43C)[C@@H]12` stands 250 µM.

`CC(C)C1=C2CC[C@]3(C)[C@H](CC[C@@H]4[C@H]5[C@H]6O[C@@]5(CCC6(C)C)CC[C@]43C)[C@@]2(C)c2nc3ccccc3nc21` came in with an IC50 of 250 µM. In the case of `CC(=O)OC1CC[C@]2(C)[C@H]3CC[C@H]4C5=C(CC[C@@]4(C)[C@]3(C)CC[C@H]2C1(C)C)c1nccnc1[C@H]5C(C)C` (some centres undefined) it was 244 µM. With `COC(=O)[C@]12CC[C@@H](C(C)C)[C@@H]1[C@H]1CC[C@@H]3[C@@]4(C)CCC(=O)C(C)(C)[C@@H]4CC[C@@]3(C)[C@]1(C)CC2` [METHYL DIHYDROBETULONATE], inhibition was half-maximal at 173 µM (IC50). In the case of `CC1(C)CC[C@]23CC[C@]4(C)[C@H](CC[C@@H]5[C@@]6(C)Cc7nc8ccccc8nc7C(C)(C)[C@@H]6CC[C@]54C)[C@H]2[C@H]1OC3` it was 250 µM. In the case of `COC(=O)[C@@]12CC[C@]3(C)[C@@H](CC[C@@H]4[C@@]5(C)CCC(OC(C)=O)C(C)(C)[C@@H]5CC[C@]43C)C1=C(C(C)C)c1nccnc12` (some centres undefined), it took 250 µM to reach half-maximal inhibition (IC50). In the case of `CC(C)[C@@H]1CC[C@]2(C(=O)O)CC[C@]3(C)[C@H](CC[C@@H]4[C@@]5(C)CCC(=O)C(C)(C)[C@@H]5CC[C@]43C)[C@@H]12` [DIHYDROBETULONIC ACID] it was 2 µM. In the case of `CC1(C)CC[C@]23CC[C@]4(C)[C@H](CC[C@@H]5[C@@]6(C)Cc7nccnc7C(C)(C)[C@@H]6CC[C@]54C)[C@H]2[C@H]1OC3`, the IC50 amounted to 250 µM. In the case of `C=C(C)[C@@H]1CC[C@]2(CO)CC[C@]3(C)[C@H](CC[C@@H]4[C@@]5(C)Cc6nccnc6C(C)(C)[C@@H]5CC[C@]43C)[C@@H]12` it was 101 µM; in that of `C=C(C)[C@@H]1CC[C@]2(C(=O)O)CC[C@]3(C)[C@H](CC[C@@H]4[C@@]5(C)CC[C@H](O)C(C)(C)[C@@H]5CC[C@]43C)[C@@H]12` [BETULINIC ACID], 30 µM. In turn, `COC(=O)[C@]12CC[C@@H](C(C)C)[C@@H]1[C@H]1CC[C@@H]3[C@@]4(C)Cc5nc6ccccc6nc5C(C)(C)[C@@H]4CC[C@@]3(C)[C@]1(C)CC2` registered a half-inhibitory concentration (IC50) of 250 µM. This IC50 lies about 8.3-fold higher than the previous one.

These data come from ChEMBL document CHEMBL1142126, “Triterpenoid pyrazines and benzopyrazines with cytotoxic activity” (J Nat Prod, 2007).
